Source: ChEMBL document CHEMBL1129493 (J Med Chem, 1996)
≈ marks a conversion by molar mass, not a printed value. Calls of active or inactive are those of the source.

What was measured:
Candida albicans = assay: Minimum inhibitory concentration evaluated against Candida albicans; type: functional
HCT-8 = assay: Activity was evaluated against HCT-8 tumor cells; type: functional, cell-based; conditions: Homo sapiens
How it was run: (§1)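 Cytotoxicity was read by MTT dye reduction for suspension cultures or sulforhodamine B for monolayer cultures. For reversal of multidrug resistance, reserpine was added as reversing agent ([…] as printed).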

Dihydrofolate reductase [1] = target: T1, Dihydrofolate reductase (Homo sapiens, UniProt P00374); assay: Inhibition of human recombinant Dihydrofolate reductase enzyme
T1 sequence (P00374 whole entry): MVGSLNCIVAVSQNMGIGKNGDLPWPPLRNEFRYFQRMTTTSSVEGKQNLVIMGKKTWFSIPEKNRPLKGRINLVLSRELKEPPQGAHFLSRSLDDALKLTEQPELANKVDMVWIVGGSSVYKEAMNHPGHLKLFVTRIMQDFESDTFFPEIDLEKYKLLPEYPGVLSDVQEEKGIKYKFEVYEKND

Dihydrofolate reductase [2] = target: T2, Dihydrofolate reductase (Candida albicans, UniProt P22906); assay: Inhibition of Dihydrofolate reductase enzyme from Candida albicans
T2 sequence (P22906 whole entry): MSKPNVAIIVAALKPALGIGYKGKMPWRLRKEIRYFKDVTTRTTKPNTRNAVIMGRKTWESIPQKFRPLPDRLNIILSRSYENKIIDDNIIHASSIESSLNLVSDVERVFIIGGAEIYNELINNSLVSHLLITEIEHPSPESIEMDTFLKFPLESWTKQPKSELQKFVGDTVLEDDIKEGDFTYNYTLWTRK

[3] = Tissue distribution of the in rat lung relative to plasma concentration of 1 mg/kg; relative concentration
[4] = Tissue distribution of the in rat brain relative to plasma concentration of 1 mg/kg; relative concentration
KB [5] = assay: Cytotoxic activity was evaluated against KBV-1 cells in presence of reserpine; type: functional, Homo sapiens; how it was run: as §1
P388 [6] = assay: Cytotoxic activity was evaluated against P388/ADR + reserpine cells; type: functional, Mus musculus; how it was run: as §1
KB [7] = assay: Cytotoxic activity was evaluated against KBV-1 cells; type: functional, Homo sapiens; how it was run: as §1
MCF7 [8] = assay: Cytotoxic activity was evaluated against MCF-7/ADR+Reserpine cells; type: functional, Homo sapiens; how it was run: as §1
KB 3-1 = assay: Cytotoxic activity was evaluated against KB3-1 cells; type: functional, Homo sapiens; how it was run: as §1
P388 [9] = assay: Cytotoxic activity was evaluated against P388D1/ADR cells; type: functional, Mus musculus; how it was run: as §1
P388 [10] = assay: Cytotoxic Activity was evaluated against P388D1 cells; type: functional, Mus musculus; how it was run: as §1
MCF7 [11] = assay: Cytotoxic activity was evaluated against MCF-7 cells; type: functional, Homo sapiens; how it was run: as §1
MCF7 [12] = assay: Cytotoxic activity was evaluated against MCF-7/ADR cells; type: functional, Homo sapiens; how it was run: as §1
Mus musculus [13] = species on record: Mus musculus
Mus musculus [14] = species on record: Mus musculus; assay: Effect on Candida albicans nephritis and Meningitis in Immunosuppressed Mice brain; type: functional
How it was run: (§2)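 Immunosuppressed CD-1 female mice (10/group) given cyclophosphamide ip, 160 and 40 mg/kg on days -4 and -1; C. albicans 5 × 10^4 cfu/mouse iv via lateral tail vein. Sc dosing of 20 or 50 mg/kg in sesame oil at 3, 7, 24, 30 h post-inoculation; sulfamethoxazole 200 mg/kg ip in D5W given 1 h before each dose. Kidney and brain cultured at 48 h; log cfu/g tissue.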

Mus musculus [15] = species on record: Mus musculus; assay: Effect on Candida albicans nephritis and Meningitis in Immunosuppressed Mice kidney; type: functional; how it was run: as §2
Mus musculus [16] = species on record: Mus musculus; assay: Effect on Pneumocystis carinii pneumonia in SCID mice; type: functional
How it was run: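 SCID mice (10-11/group) were dosed prophylactically once daily from day 1 postinfection, 42 doses. Test drug in D5W was given ip, then leucovorin 12 mg/kg sc 30 min later. Trimethoprim 50 mg/kg plus sulfamethoxazole 250 mg/kg was given orally, and controls received D5W ip and sc. Lung impression smears were taken 24 h after the last dose and stained by immunofluorescence. Infection was scored 0-4 semilogarithmically, reported as mean ± SEM and as infected/total mice.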

Mus musculus [17] = species on record: Mus musculus; assay: Number of mice infected to tat of total number of mice ([…]/[…]); type: functional, organism-based
[18] = Cytotoxic activity was evaluated against L tumor cells; type: functional, cell-based; conditions: Mus musculus; how it was run: as §1
Mus musculus [19] = assay: Effect on life span of mice with intraperitoneally implanted P388 Leukemic cells; type: functional
How it was run: (§3)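 CDF-1 female mice (18–20 g, 5 or 8/group); P388 or P388/ADR cells implanted ip at 1 × 10^6 cells. Dosing began 24 h later; agents suspended in 0.5% carboxymethyl cellulose plus 1% Tween 80, given sc or ip qd × 10. Read-out was percent increase in life span.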

U-87 MG = assay: Cytotoxic activity was evaluated against U87MG tumor cells; type: functional, cell-based, U-87MG ATCC; conditions: Homo sapiens; how it was run: as §1
P388 [20] = assay: Cytotoxic activity was evaluated against P388D1 tumor cells; type: functional, cell-based; conditions: Mus musculus; how it was run: as §1
[21] = Relative concentration of compound in brain compared to concentration in plasma (0.4 ug/mL) at the time of tissue collection from mice; relative concentration; type: ADME, organism-based; conditions: mouse, read-out: Activity
Mus musculus [22] = assay: Effect on life span of mice with intracranially implanted P388 Leukemic cells; type: functional
How it was run: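 CDF-1 female mice (18–20 g, 5 or 8/group); P388 leukemia, maintained by in vivo serial passage, implanted intracranially at 1 × 10^5 cells. Treatment started 24 h later; test agents suspended in 0.5% carboxymethyl cellulose plus 1% Tween 80, given sc or ip qd × 10. Read-out was percent increase in life span versus controls.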

[23] = Cytotoxic activity was evaluated against Daoy tumor cells; type: functional, cell-based; conditions: Homo sapiens; how it was run: as §1
A549 = assay: Cytotoxic activity evaluated against A549 tumor cells; conditions: Homo sapiens
Mus musculus [24] = assay: Effect on life span of mice with intraperitoneally implanted P388/ADR Leukemic cells; type: functional; how it was run: as §3
MCF7 [25] = assay: Cytotoxic Activity was evaluated against MCF-7 cells; type: functional, Homo sapiens; how it was run: as §1

| Structure (SMILES) | MIC (Candida albicans) [µg/mL] | IC50 (HCT-8) [nM] | Ki (Dihydrofolate reductase [1]) [nM] | Ki (Dihydrofolate reductase [2]) [nM] | also measured |
| --- | --- | --- | --- | --- | --- |
| CCc1cc2c3c(N)nc(N)nc3ccc2n1C(C)CC (configuration not stated) | 0.1 (≈ 0.353 µM) | 0.82 | 0.0001 | < 0.05 | – |
| Cc1nc(N)nc(N)c1-c1ccc(Cl)c(Cl)c1 [METOPRINE] | – | – | – | – | Kp [3]: 31; Kp [4]: 6.5 |
| CC(C)c1cc2c(ccc3nc(N)nc(N)c32)[nH]1 | 0.05 (≈ 0.207 µM) | – | 0.01 | 0.16 | – |
| CC[C@]1(O)C[C@@H]2CN(CCc3c([nH]c4ccccc34)[C@@](C(=O)OC)(c3cc4c(cc3OC)N(C)[C@H]3[C@@](O)(C(=O)OC)[C@H](OC(C)=O)[C@]5(CC)C=CCN6CC[C@]43[C@@H]65)C2)C1 [VINBLASTINE] | – | – | – | – | Relative IC50 (KB [5]): 1.3; Relative IC50 (P388 [6]): 0.2 nM; Relative IC50 (KB [7]): 2000; Relative IC50 (MCF7 [8]): 0.5; Relative IC50 (KB 3-1): 1; Relative IC50 (P388 [9]): 19 nM; Relative IC50 (P388 [10]): 1; Relative IC50 (MCF7 [11]): 1; Relative IC50 (MCF7 [12]): 17500 |
| COc1cc(Cc2cnc(N)nc2N)cc(OC)c1OC | – | – | – | – | No. of mice infected /total (Mus musculus [13]): Partially active |
| CCc1cc2c3c(N)nc(N)nc3ccc2n1C | 0.1 (≈ 0.414 µM) | 8 | 0.029 | 1.3 | – |
| Cn1ccc2c3c(N)nc(N)nc3ccc21 | 1.6 (≈ 7.5 µM) | 580 | 0.23 | 25 | – |
| CC(C)n1c(C(C)(C)C)cc2c3c(N)nc(N)nc3ccc21 | 0.05 (≈ 0.168 µM) | 1.3 | 0.0002 | < 0.06 | – |
| Cc1cc(NS(=O)(=O)c2ccc(N)cc2)no1 [SULFAMETHOXAZOLE] | – | – | – | – | Log cfu/g of tissue (Mus musculus [14]): 4.7; Log cfu/g of tissue (Mus musculus [15]): 7.3 |
| Nc1nc(=O)c2c([nH]1)NCC(CNc1ccc(C(=O)N[C@@H](CCC(=O)O)C(=O)O)cc1)N2C=O (some centres not stated) [LEUCOVORIN] | – | – | – | – | Infection score (Mus musculus [16]): 3; No. of mice infected /total (Mus musculus [17]): Number of mice infected to tat of total number of mice ([…]/[…]) |
| CCCCc1cc2c3c(N)nc(N)nc3ccc2n1C(C)(C)C | > 0.1 | 52 | – | 0.38 | – |
| CCc1cc2c3c(N)nc(N)nc3ccc2n1C(C)(C)C | > 0.1 | 1.3 | – | – | – |
| CCC(CC)n1ccc2c3c(N)nc(N)nc3ccc21 | 0.001 (≈ 0.00371 µM) | 6 | 0.0045 | 0.22 | IC50 [18]: 2.2 nM; Increase in life-span (Mus musculus [19]): 80%; IC50 (U-87 MG): 8 nM; IC50 (P388 [20]): 4.5 nM; Kp [21]: 10; Increase in life-span (Mus musculus [22]): 55%; Log cfu/g of tissue (Mus musculus [15]): 6; IC50 [23]: 80 nM; IC50 (A549): 10 nM |
| CCn1c(C(C)C)cc2c3c(N)nc(N)nc3ccc21 | 0.1 (≈ 0.371 µM) | 1.4 | < 0.002 | 0.33 | – |
| COc1cccc2c1C(=O)c1c(O)c3c(c(O)c1C2=O)C[C@@](O)(C(=O)CO)C[C@@H]3O[C@H]1C[C@H](N)[C@H](O)[C@H](C)O1 [DOXORUBICIN] | – | – | – | – | Relative IC50 (KB [5]): 1.6; Increase in life-span (Mus musculus [19]): 130%; Increase in life-span (Mus musculus [24]): 30%; Relative IC50 (P388 [6]): 3.7 nM; Relative IC50 (KB [7]): 61; Relative IC50 (MCF7 [8]): 1.5; Relative IC50 (KB 3-1): 1; Relative IC50 (P388 [9]): 28 nM; Relative IC50 (P388 [10]): 1; Relative IC50 (MCF7 [25]): 1; Relative IC50 (MCF7 [12]): 200 |
| Cc1cc2c3c(N)nc(N)nc3ccc2n1C | 0.1 (≈ 0.44 µM) | 85 | 0.087 | – | – |
| CC(C)(C)c1cc2c(ccc3nc(N)nc(N)c32)[nH]1 | 0.05 (≈ 0.196 µM) | 3.3 | < 0.002 | 0.12 | – |
| CCC(CC)n1c(C(C)C)cc2c3c(N)nc(N)nc3ccc21 | > 0.1 | 0.75 | 0.0001 | < 0.05 | – |
| CCc1cc2c3c(N)nc(N)nc3ccc2n1C(CC)CC | 0.1 (≈ 0.336 µM) | 0.57 | 0.0002 | < 0.06 | – |
| Cc1cc2c3c(N)nc(N)nc3ccc2n1C(C)C | 0.025 (≈ 0.0979 µM) | 7.4 | 0.0064 | 0.22 | – |
| CCc1cc2c3c(N)nc(N)nc3ccc2n1CC | 0.2 (≈ 0.783 µM) | 0.59 | 0.01 | 0.33 | – |
| Nc1nc(N)c2c(ccc3[nH]ccc32)n1 | 0.8 (≈ 4.02 µM) | 1450 | 1 | 23 | – |
| CCCc1cc2c3c(N)nc(N)nc3ccc2n1C(CC)CC | > 0.1 | 4.4 | 0.0004 | < 0.11 | – |
| CCC(C)(C)n1c(C)cc2c3c(N)nc(N)nc3ccc21 | 0.025 (≈ 0.0882 µM) | 2.1 | 0.0004 | 0.0071 | – |
| CCCc1cc2c3c(N)nc(N)nc3ccc2n1CC | 0.1 (≈ 0.371 µM) | 3.1 | 0.024 | 0.65 | – |
